Test [1] addresses T1, 5-hydroxytryptamine receptor 1A (Rattus norvegicus, UniProt P19327).
T1 sequence (P19327 whole entry): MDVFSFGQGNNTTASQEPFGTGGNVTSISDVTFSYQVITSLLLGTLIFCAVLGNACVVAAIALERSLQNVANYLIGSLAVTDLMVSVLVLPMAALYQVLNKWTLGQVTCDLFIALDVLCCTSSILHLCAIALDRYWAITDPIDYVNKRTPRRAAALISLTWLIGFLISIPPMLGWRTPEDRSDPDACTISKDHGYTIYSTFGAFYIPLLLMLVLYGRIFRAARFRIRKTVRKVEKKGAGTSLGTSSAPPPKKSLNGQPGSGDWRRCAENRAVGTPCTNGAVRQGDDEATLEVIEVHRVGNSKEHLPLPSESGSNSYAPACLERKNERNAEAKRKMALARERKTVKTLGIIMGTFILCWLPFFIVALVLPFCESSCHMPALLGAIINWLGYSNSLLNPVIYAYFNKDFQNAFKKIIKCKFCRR
Put plainly: Binding affinity against the 5-hydroxytryptamine 1A receptor labelled with [3H]8-OH-DPAT in rat hippocampal homogenates. The class given is tissue-based, Hippocampus. Put shortly:
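Buffer is 50 mM Tris HCl pH 7.4 with 0.5 mM Na2EDTA, 0.1% Na ascorbate and pargyline. Triplicate tubes with 200-400 µg protein, 15 min at 37 °C, GF/C filtration. Nonspecific binding set with 10 µM 5-HT.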

The target of test [2] is T2, 5-hydroxytryptamine receptor 2C (Homo sapiens, UniProt P28335).
T2 sequence (P28335 whole entry): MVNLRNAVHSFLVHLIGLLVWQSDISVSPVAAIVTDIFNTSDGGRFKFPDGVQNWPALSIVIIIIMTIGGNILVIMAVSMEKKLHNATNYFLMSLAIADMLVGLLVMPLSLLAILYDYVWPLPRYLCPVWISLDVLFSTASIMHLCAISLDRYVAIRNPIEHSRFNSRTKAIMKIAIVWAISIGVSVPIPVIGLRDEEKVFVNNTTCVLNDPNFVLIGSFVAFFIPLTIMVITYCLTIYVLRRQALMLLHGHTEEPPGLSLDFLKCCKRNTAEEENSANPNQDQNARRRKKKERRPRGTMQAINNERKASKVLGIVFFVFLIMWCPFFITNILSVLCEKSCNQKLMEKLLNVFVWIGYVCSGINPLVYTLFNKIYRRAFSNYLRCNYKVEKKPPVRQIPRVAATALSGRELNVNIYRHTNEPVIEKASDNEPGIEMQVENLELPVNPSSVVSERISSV
Put plainly: Binding affinity against the cloned human 5-hydroxytryptamine 2C receptor using [125I]DOI as the radioligand. Put shortly: (§1)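 AV12 hamster fibroblast membranes stably expressing the human receptor, with 0.07-0.15 nM [125I]DOI. Buffer is 10 µM pargyline, 9.75 mM MgCl2, 0.5 mM EDTA, 0.1% ascorbate and 50 mM Tris pH 7.4. Incubation 30 min at 37 °C with about 40 µg (5-HT2A) or 30 µg (5-HT2C) protein, then gamma counting. Nonspecific binding set with 1 µM ketanserin (2A) or 10 µM mianserin (2C).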

Test [3] concerns the target 5-hydroxytryptamine receptor 2A (Homo sapiens, UniProt P28223). Nature of the test: Binding affinity against the cloned human 5-hydroxytryptamine 2A receptor using [125I]DOI as the radioligand. Put shortly:
as §1

The target of test [4] is 5-hydroxytryptamine receptor 2B (Homo sapiens, UniProt P41595). Nature of the test: Binding affinity against the cloned human 5-hydroxytryptamine 2B receptor using [3H]5-HT as the radioligand. Put shortly: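 Membranes come from AV12 hamster fibroblasts stably expressing the human receptor. About 2 nM [3H]-5-HT is used with drug dilutions spanning 6 log units, in 3 mM CaCl2, 10 µM pargyline, 50 mM Tris and 0.1% ascorbic acid, pH 7.4. Triplicate tubes with 100-150 µg protein, 15 min at 37 °C, PEI-soaked GF/B filtration. Nonspecific binding set with 10 µM 5-HT or 10 µM 1-naphthylpiperazine.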
Chain of 5-hydroxytryptamine receptor 2B (P41595 whole entry): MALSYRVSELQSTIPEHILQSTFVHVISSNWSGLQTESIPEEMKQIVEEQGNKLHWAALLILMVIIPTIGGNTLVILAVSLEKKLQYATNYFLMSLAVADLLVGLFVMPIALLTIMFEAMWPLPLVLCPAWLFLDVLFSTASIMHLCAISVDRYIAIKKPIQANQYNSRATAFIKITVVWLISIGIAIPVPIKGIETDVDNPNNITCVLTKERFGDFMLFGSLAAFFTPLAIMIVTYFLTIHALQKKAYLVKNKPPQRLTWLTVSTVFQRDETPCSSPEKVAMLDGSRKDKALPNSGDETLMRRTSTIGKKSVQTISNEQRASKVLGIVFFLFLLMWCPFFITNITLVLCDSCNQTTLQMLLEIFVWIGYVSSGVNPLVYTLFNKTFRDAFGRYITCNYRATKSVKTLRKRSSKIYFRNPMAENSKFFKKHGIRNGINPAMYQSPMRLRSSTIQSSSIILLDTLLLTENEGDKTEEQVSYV

Chain of 5-hydroxytryptamine receptor 2A (P28223 whole entry): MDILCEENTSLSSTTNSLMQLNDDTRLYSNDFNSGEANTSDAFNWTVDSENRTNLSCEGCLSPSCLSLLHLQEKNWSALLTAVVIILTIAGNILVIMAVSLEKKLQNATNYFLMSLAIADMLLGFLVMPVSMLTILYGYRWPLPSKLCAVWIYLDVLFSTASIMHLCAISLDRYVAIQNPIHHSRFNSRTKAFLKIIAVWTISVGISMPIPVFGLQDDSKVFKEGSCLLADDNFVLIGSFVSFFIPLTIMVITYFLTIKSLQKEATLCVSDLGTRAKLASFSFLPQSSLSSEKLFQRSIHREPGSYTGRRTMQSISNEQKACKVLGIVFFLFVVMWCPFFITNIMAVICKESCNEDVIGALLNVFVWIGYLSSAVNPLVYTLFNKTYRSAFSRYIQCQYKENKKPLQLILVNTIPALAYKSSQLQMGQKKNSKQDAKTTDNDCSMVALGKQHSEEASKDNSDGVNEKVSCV

For `COc1ccc2[nH]cc(C3CC3N)c2c1` (stereo not drawn), the inhibitory constant (Ki) – broadly, a dissociation constant, usually derived from enzyme kinetics or from competition with a known ligand – in test [1] came out at 40.1 nM; in test [2], 17.8 nM; in test [3] it was 30.9 nM; in test [4], 38.1 nM.

On to `NC1CC1c1c[nH]c2ccc(F)cc12` (stereo not drawn), for which the Ki came out at 258 nM in test [1], 1.9 nM in test [2], 10.2 nM in test [3] and 5.7 nM in test [4].

Take `COc1cccc2[nH]cc(C3CC3N)c12` (stereo not drawn): the inhibition constant Ki in test [2] turned out to be 11.8 nM; in test [3], 45.9 nM; in test [4] it was 64.9 nM.

Turning to `CC(CN)c1c[nH]c2ccccc12` (stereo not drawn), the Ki in test [2] was 9.3 nM; in test [3], 41 nM; in test [4] it was 87 nM.

Take `COc1ccc2[nH]cc(C(C)CN)c2c1` (stereo not drawn): the Ki in test [2] was determined as 1 nM; in test [3], 2.2 nM; in test [4], 8.3 nM.

Turning to `N[C@H]1C[C@@H]1c1c[nH]c2ccccc12`, the inhibition constant (Ki) came to 810 nM in test [1], 21.3 nM in test [2], 132 nM in test [3] and 93.5 nM in test [4].

Consider `N[C@@H]1C[C@H]1c1c[nH]c2ccccc12`, for which the Ki in test [1] was found to be 258 nM; in test [2], 44.1 nM; in test [3], 98.2 nM; in test [4], 58.5 nM.

For `NC1CC1c1c[nH]c2ccccc12` (racemic), the Ki in test [2] worked out at 29.9 nM; in test [3] it was 164 nM; in test [4], 58.3 nM.

(Values after ChEMBL document CHEMBL1131336, “Synthesis and serotonin receptor affinities of a series of trans-2-(indol-3-yl)cyclopropylamine derivatives” (J Med Chem, 1998).)
